Activity calls are given as the source filed them. The calls are words filed in the database; no cut-off is given here.
Assays:
[1] = biological target: T1, Tyrosine-protein phosphatase non-receptor type 1 (Homo sapiens) (UniProt P18031); experiment: Inhibition of recombinant human PTP1B (1 to 322 residues) expressed in Escherichia coli using pNPP as substrate incubated for 10 mins measured for 30 mins by spectrometric analysis
T1 sequence (whole entry): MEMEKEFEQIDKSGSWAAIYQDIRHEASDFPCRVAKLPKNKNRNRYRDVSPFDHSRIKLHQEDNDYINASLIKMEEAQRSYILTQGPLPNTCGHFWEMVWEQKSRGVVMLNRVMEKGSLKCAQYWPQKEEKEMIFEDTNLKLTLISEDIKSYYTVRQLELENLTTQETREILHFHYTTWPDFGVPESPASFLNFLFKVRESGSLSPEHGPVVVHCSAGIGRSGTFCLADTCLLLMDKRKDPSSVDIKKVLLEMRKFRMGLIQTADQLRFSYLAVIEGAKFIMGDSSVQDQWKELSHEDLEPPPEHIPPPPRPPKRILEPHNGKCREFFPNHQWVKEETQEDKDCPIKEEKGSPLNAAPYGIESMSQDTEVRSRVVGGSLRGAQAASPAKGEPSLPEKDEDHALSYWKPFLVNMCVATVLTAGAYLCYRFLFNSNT
Summary of the method: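 Enzyme (1 mg/mL stock) was mixed with sample in DMSO and 4 mM pNPP stock in 25 mM Tris-HCl pH 7.5, 1 mM EDTA, 2 mM b-mercaptoethanol and 1 mM DTT.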

[2] = biological target: T1, Tyrosine-protein phosphatase non-receptor type 1 (Homo sapiens); experiment: Competitive inhibition of recombinant human PTP1B (1 to 322 residues) expressed in Escherichia coli at 11.8 to 47.2 uM using pNPP as substrate by Line-weaver burk plot method
Summary of the method: (§1)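 Kinetics with pNPP substrate in 25 mM Tris-HCl (pH 7.5), 1 mM EDTA, 2 mM b-mercaptoethanol, 1 mM DTT, 37 °C. Initial velocities were recorded at several substrate and inhibitor concentrations and read at 405 nm. Vmax and Km came from Lineweaver-Burk plots, and the Kik/Kiv ratio was calculated per Yang et al.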

[3] = biological target: T1, Tyrosine-protein phosphatase non-receptor type 1 (Homo sapiens); details: 12.4 to 49.6 uM
[4] = biological target: T1, Tyrosine-protein phosphatase non-receptor type 1 (Homo sapiens); details: 0.47 uM
[5] = biological target: T1, Tyrosine-protein phosphatase non-receptor type 1 (Homo sapiens); details: 49.5 to 198.1 uM
[6] = biological target: T1, Tyrosine-protein phosphatase non-receptor type 1 (Homo sapiens); details: 457.3 to 1829.3 uM
[7] = biological target: T1, Tyrosine-protein phosphatase non-receptor type 1 (Homo sapiens); experiment: Competitive inhibition of recombinant human PTP1B (1 to 322 residues) expressed in Escherichia coli at 52.6 to 210.6 uM using pNPP as substrate by Line-weaver burk plot method
Summary of the method: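 PTP1B activity was followed by pNPP hydrolysis at 405 nm in 25 mM Tris-HCl pH 7.5 with 1 mM EDTA, 2 mM b-mercaptoethanol and 1 mM DTT, at 37 °C, with compound added in DMSO. Initial velocities were taken across substrate and inhibitor concentrations. Km and Vmax came from Lineweaver-Burk plots, with Dixon plots also used, and the Kik/Kiv ratio was calculated after Yang et al.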

[8] = biological target: T1, Tyrosine-protein phosphatase non-receptor type 1 (Homo sapiens); details: 11.7 to 47.1 uM
[9] = biological target: T1, Tyrosine-protein phosphatase non-receptor type 1 (Homo sapiens); experiment: Competitive inhibition of recombinant human PTP1B (1 to 322 residues) expressed in Escherichia coli at 99.4 to 397.8 uM using pNPP as substrate by Line-weaver burk plot method; summary of the method: as §1

**Q.** For `CO[C@@H]1C2C(=O)c3c(O)c4c(c(CC=C(C)C)c3O[C@@]23[C@H]2C[C@@H]1C(=O)[C@]3(C/C=C(/C)C(=O)O)OC2(C)C)O[C@](C)(CCC=C(C)C)C=C4` (stereo not given in full), which inhibition [1] is on record?
**A.** Dose-dependent effect

**Q.** And the inhibition [2]?
**A.** Active

**Q.** What does the source list for `CC(C)=CCC[C@]1(C)C=Cc2c(O)c3c(c(CC=C(C)C)c2O1)O[C@]12C(=C[C@@H]4C[C@H]1C(C)(C)O[C@@]2(C/C=C(/C)C(=O)O)C4=O)C3=O`?
**A.** inhibition [1]: Dose-dependent effect; inhibition [3]: Active; TDI [4]: Active

**Q.** Which results are given for `CC(C)=CCC/C(C)=C/Cc1c(O)c(CC=C(C)C)c2c(c1O)C(=O)C1=C[C@@H]3C[C@H]4C(C)(C)O[C@@](C/C=C(/C)C(=O)O)(C3=O)[C@@]14O2`?
**A.** inhibition [1]: Dose-dependent effect; inhibition [5]: Active

**Q.** For `CC(C)=CCc1c2c(c(O)c3c1O[C@]14C(=C[C@@H]5C[C@H]1C(C)(C)O[C@@]4(/C=C(/C)CO)C5=O)C3=O)C=CC(C)(C)O2`, which inhibition [1] is on record?
**A.** Dose-dependent effect

**Q.** What about the inhibition [6] of the same compound?
**A.** Active

**Q.** For `CO[C@@H]1C2C(=O)c3c(O)c4c(c(CC=C(C)C)c3O[C@@]23[C@H]2C[C@@H]1C(=O)[C@]3(C/C=C(/C)C(=O)O)OC2(C)C)OC(C)(C)C=C4` (stereo not given in full), which inhibition [1] is on record?
**A.** Dose-dependent effect

**Q.** What about the inhibition [7] of the same compound?
**A.** Active

**Q.** What does the source list for `CO[C@@H]1C2C(=O)c3c(O)c(C/C=C(\C)CCC=C(C)C)c(O)c(CC=C(C)C)c3O[C@@]23[C@H]2C[C@@H]1C(=O)[C@]3(C/C=C(/C)C(=O)O)OC2(C)C` (stereo not given in full)?
**A.** inhibition [1]: Dose-dependent effect; inhibition [8]: Active

**Q.** `COC1=C2C(=O)c3c(O)c4c(c(CC=C(C)C)c3O[C@@]23[C@H]2C[C@@H]1C(=O)[C@]3(CC=C(C)C)OC2(C)C)O[C@](C)(CCC=C(C)C)C=C4` was tested. Which inhibition [1] did it give?
**A.** Dose-dependent effect

**Q.** What about the inhibition [9] of the same compound?
**A.** Active

From ChEMBL document CHEMBL4038281, “Competitive protein tyrosine phosphatase 1B (PTP1B) inhibitors, prenylated caged xanthones from Garcinia hanburyi and their inhibitory mechanism” (Bioorg Med Chem, 2017)
